Compounds with a hit are over-represented: about 5.1% of the library has one in this group of screens.
STAT1 blocker = STAT1 signaling inhibitors, primary screen, cell-based, HTS, luciferase reporter. NIH 3T3 STAT1-luciferase reporter, IFN-gamma, luminescence. inhibition, % at 5.5 µM. hit rate 0.35% among 200,000;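 active means inhibition above a set limit, the mean inhibition across all tested compounds plus 3 SD, cut at about 34% in these data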;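 further: 0% = IFN-gamma with DMSO and 100% = IFN-gamma with 300 µM nifuroxazide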
STAT1 act-1 = STAT1 signaling activators, primary screen, cell-based, HTS, luciferase reporter. activation (% of control), % at 5.5 µM. AID 932, 2007. NIH 3T3 STAT1-luciferase reporter, IFN-gamma, luminescence; 100% = IFN-gamma alone, no compound. hit rate 2.6% among 200,000;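 active means activation above the screen-wide mean activation plus 3 SD, cut at about 130% in these data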;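 further: raw ratio to IFN-gamma control signal so 100% means no change and 0% no light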
NF-kB neuron act = activators of NF-kB expression in neurons, primary screen, cell-based, HTS | human neuronal cells, NF-kB reporter expression; stronger effect = higher value | fold change at 12.5 µM | hit rate 1.6% among 190,000 | AID 1239, 2008; in the data active means fold change above about 3.3
APP 5'UTR act = activators of APP 5'UTR luciferase reporter, primary screen, SH-SY5Y cells; SH-SY5Y APP 5'UTR luciferase reporter, luminescence; zero percent = DMSO vehicle wells; activation, % at 2 µM; hit rate 1% among 190,000; AID 1276, 2008;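 active means activation above a set limit, based on mean plus 3 SD of controls, cut at about 140% in these data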
STAT3 act-1 = IL-6 driven STAT3 reporter potentiators, primary screen, U3A cells, luciferase, luminescence, MLSCN library; hit rate 0.91% among 190,000; activation (% of control), % at 5.6 µM; IL-6 STAT3-luciferase reporter; 100% = signal with IL-6 EC80 alone; AID 871, 2007;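 active means activation above the screen-wide mean of compound activation plus 3 SD, cut at about 130% in these data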;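 further: 0% = background luminescence of wells with medium and substrate only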
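Material: STAT3-luciferase reporter U3A cells. Controls: IL-6-treated wells, 100% activation. Read-out: % activation versus median of IL-6-stimulated wells. Probe or stimulus: IL-6 stimulus at 33 ng/mL final. Timing: compound 1 h, then IL-6 6 h at 37 °C. Signal: reporter luminescence signal.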
STAT3 inh = IL-6 driven STAT3 reporter inhibitors, primary screen, U3A cells, luciferase, luminescence, MLSCN library; inhibition, % at 5.5 µM; AID 862, 2007; IL-6 STAT3-luciferase reporter; host cell line lacks STAT1; hit rate 0.89% among 190,000;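 active means inhibition above the mean inhibition across all screened compounds plus 3 SD, cut at about 44% in these data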;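 further: 0% = DMSO only wells and 100% = 100 µM nifuroxazide control wells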
STAT3 act-2 = STAT3 reporter potentiators, retest of hits, confirmation, U3A cells, luciferase, luminescence; shares compounds with STAT3 act-1; IL-6 potentiation; U3A cells lack STAT1; 100 means same as IL-6 alone; potentiation (% of control), % at 5.7 µM; hit rate 64% among 1,200; AID 1267, 2008;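 active means percent activation of the STAT3 luciferase reporter above a set limit taken from the earlier primary screen, cut at about 130% in these data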;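 further: 0% = background signal of medium plus substrate and 100% = median of IL-6 with DMSO wells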
NFkB act 2 = NF-kB reporter activators in human cells, counter-screen for STAT3 activator project; shares compounds with STAT3 act-1; NF-kappaB reporter activation; activation (% of control), % at 5.7 µM; hit rate 11% among 1,200; AID 1309, 2008; in the data active means activation above about 120%;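 further: reporter induced by TNF-alpha stimulation; 100% = median of stimulated DMSO wells and 0% = no signal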
STAT1 act-2 = STAT1 reporter activators, IFN-gamma induced, counter-screen for STAT3 activator project, cell-based, NIH 3T3, luciferase luminescence. activation (% of control), % at 5.7 µM. hit rate 13% among 1,200. shares compounds with STAT3 act-1. AID 1318, 2008. NIH 3T3 STAT1-luciferase reporter;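 active means activation above the solvent-only control well mean plus 3 SD, set per screening run, cut at about 120% in these data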;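 further: 100% = IFN-gamma with DMSO median signal so 100% means no change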
* marks the source's active call; other numbers are inactive results; . = not tested or not shown.

SMILES | STAT1 blocker | STAT1 act-1 | NF-kB neuron act | APP 5'UTR act | STAT3 act-1 | STAT3 inh | STAT3 act-2 | NFkB act 2 | STAT1 act-2
C=CCOC(=O)Nc1c(C(=O)OC)[nH]c2ccccc12 | 15 | 86 | 0.7 | -7 | 148* | -45 | 150* | 105 | 93
O=C1CCCCCN1Cc1nnc(SCc2nc3ccccc3s2)n1-c1ccccn1 | -28 | 127 | 1.1 | 86 | 140* | -39 | 151* | 129* | 145*
COc1ccccc1N(C)S(=O)(=O)c1ccc(C(=O)OCC(=O)N2CCCCCC2)cc1 | 3 | 98 | 0.99 | 12 | 103 | -4 | . | . | .
O=Cc1ccc2cccnc2n1 | -7 | 106 | 0.88 | -1 | 148* | -49 | 146* | 106 | 103
Cc1ccc(CC(=O)Nc2nc3c(s2)CCCC3)cc1 | -6 | 101 | 3.4* | 16 | 141* | -49 | 137* | 103 | 114
CCOc1ccccc1-c1nc(-c2ccncc2)no1 | 5 | 96 | 1 | 0 | 88 | 14 | . | . | .
COc1ccc(-c2csc(NC(=O)CSc3nc(SC)ns3)n2)cc1 | -14 | 113 | 1.6 | 23 | 137* | -47 | 140* | 99 | 114
C/C(=N\NC(=S)Nc1cccc(C)c1)c1ccccc1 | -8 | 107 | 1.6 | 3 | 95 | 13 | . | . | .
COC(=O)CNc1nc(Cl)nc(Nc2ccc(Cl)cc2)n1 | -12 | 110 | 1 | 11 | 99 | 3 | . | . | .
CCc1ccc(S(=O)(=O)c2n[nH]n3c2nc(=O)c2ccccc23)cc1 | -2 | 101 | 1 | 4 | 100 | 3 | . | . | .
O=C(C1CCCC1)N1CCN=C1SCc1cccc([N+](=O)[O-])c1 | -2 | 100 | 1.1 | 22 | 106 | 2 | . | . | .
COC(=O)c1cc2ccsc2n1CC(=O)Nc1cc(Cl)ccc1OC | 7 | 94 | 0.97 | -11 | 152* | -51 | 147* | 93 | 95
COc1ccc(/C=C/C(=O)c2cc(F)ccc2OC(=O)c2ccccc2OC)cc1OC | -3 | 102 | 1.9 | -89 | 156* | -45 | 114 | 168* | 108
Brc1ccc(-c2nc(-c3ccncc3)no2)o1 | -38 | 126 | 2.1 | 25 | 97 | 5 | . | . | .
Cn1c(=O)c2c(nc(N3CCCC3)n2CC(O)CO)n(C)c1=O (stereo not given) | -6 | 105 | 1.1 | -7 | 141* | -42 | 104 | 111 | 105
c1ccc2c(c1)Cn1nnnc1-2 | 16 | 86 | 0.92 | 1 | 104 | 0 | . | . | .
COc1cccc(-n2c(SCC(=O)Nc3cc(C)on3)nc3c([nH]c4ccccc43)c2=O)c1 | 21 | 81 | 2.1 | -13 | 144* | -48 | 135* | 100 | 90
O=c1oc2ccccc2cc1-c1csc(NN=C2CCCCC2)n1 | -15 | 114 | 1.9 | 63 | 92 | 16 | . | . | .
O=S(=O)(/N=C(/c1ccc(Cl)cc1)N1CCOCC1)c1ccc(Cl)cc1 | 2 | 98 | 1.4 | 12 | 99 | 12 | . | . | .
COc1cc2c(cc1NC(=O)C(C)OC(=O)C1CC(=O)N(Cc3ccco3)C1)oc1ccccc12 (stereo not given) | -26 | 124 | 1.8 | 51 | 154* | -65 | 147* | 118 | 122*
O=c1[nH]nc(SCc2nc3ccccc3s2)n1C1CC1 | -23 | 120 | 1.2 | 37 | 127 | -30 | . | . | .
CSc1nc(O)c(/C=C2\C=Nc3ccccc32)[nH]1 | -23 | 121 | 1.5 | 5 | 138* | -45 | 146* | 112 | 123*
CC(=O)Nc1ccc(CN2CCc3c([nH]c4ccccc34)C2c2ccccn2)cc1 (stereo not given) | 4 | 96 | 1.1 | 23 | 127 | -25 | . | . | .
N#Cc1ccsc1NC(=O)CSc1ncnc2ccccc12 | 17 | 85 | 1.4 | -2 | 148* | -50 | 144* | 99 | 79
CCC(c1nnc(SCC(=O)Nc2ccc(C(=O)Nc3ccccc3OC)cc2)o1)N(C)C (stereo not given) | 4 | 96 | 1.1 | 5 | 98 | 6 | . | . | .
SMILES | STAT1 blocker | STAT1 act-1 | NF-kB neuron act | APP 5'UTR act | STAT3 act-1 | STAT3 inh | STAT3 act-2 | NFkB act 2 | STAT1 act-2
NC(=O)C1CNc2ccccc2O1 (stereo not given) | -3 | 102 | 1.1 | 3 | 156* | -67 | 148* | 105 | 100
CC(=O)Nc1ccc(NC(=O)c2ccc(CSc3ccccc3)o2)cc1 | 1 | 99 | 0.98 | 28 | 144* | -45 | 113 | 105 | 107
O=C(c1ccc(C(=O)N2CCCc3ccccc32)s1)N1CCCc2ccccc21 | -4 | 104 | 0.66 | 8 | 84 | 20 | . | . | .
Cc1cc(C)nc(Nc2n[nH]c(C)n2)n1 | -7 | 105 | 1.1 | -22 | 98 | 10 | . | . | .
COc1ccc(C2=CC(=O)C=CC2=O)cc1 | . | . | . | -48 | . | . | . | . | .
COc1ccccc1-c1cc(C(=O)N/N=C/c2ccc(C)s2)c2ccccc2n1 | 9 | 92 | 2.7 | 10 | 139* | -49 | 137* | 101 | 106
CCOc1ccc(N2C(=O)C3Sc4[nH]c(=O)sc4C(/C=C/c4ccccc4)C3C2=O)cc1 (stereo not given) | -9 | 108 | 1.1 | 15 | 141* | -51 | 128 | 112 | 115
CN(C)c1ccc(/C=C/c2ccncc2)cc1 | -29 | 127 | 2.5 | 30 | 90 | 14 | . | . | .
CCC(CC)NC(=O)Cc1ccccc1[N+](=O)[O-] | 10 | 94 | 1.2 | -11 | 138* | -30 | 140* | 108 | 97
COc1ccc(/C=N/Nc2cn[nH]c(=O)c2Cl)cc1 | -9 | 109 | 2 | 26 | 76 | 32 | . | . | .
O=C(Cc1cccc2ccccc12)N/N=C/c1ccc(Sc2cccc3cccnc23)o1 | 3 | 97 | 0.7 | -54 | 97 | 11 | . | . | .
c1ccc(-n2cnnc2SCc2nc3ccccc3s2)cc1 | -21 | 119 | 1.2 | 57 | 140* | -39 | 152* | 122* | 132*

Screens from PubChem.
